Data reported in ChEMBL document CHEMBL4513216, “Probing the Open Global Health Chemical Diversity Library for Multistage-Active Starting Points for Next-Generation Antimalarials” (ACS Infect Dis, 2020).

Assay: Toxicity liver stage against HepG2, at 10uM
Type: cell-based
Set-up: test concentration 10 uM, cell line HepG2-A16-CD81EGFP
Conditions: human, HepG2-A16-CD81EGFP cells; read-out: INHIBITION
Procedure, shortened: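 Uninfected HepG2-A16-CD81EGFP cells, 3 × 10^3 per well, 1536-well, plated on prespotted compound at 10 μM final, parasite-free screening media added to match infected plates; puromycin 10 μM positive, DMSO 0.5% negative; run in parallel with 48 h PbLuc assay at 37 °C, 5% CO2; viability by CellTiter-Glo luminescence, normalized to controls.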

Compound	cytotoxicity at 10 µM [%]
CC(C)CNC(=O)CN(CC(=O)NCC(C)C)S(C)(=O)=O	-12.2
Cc1cccc2c1nc1n2[C@@H](CNC(=O)c2ccccn2)COC1	6.49
O=C(C1CC1)N1CC[C@H](c2nc3ccccc3o2)C1	-4.07
COc1ccc2c(c1)OC1(CCN(Cc3cccc(C)c3)CC1)CC2=O	5.5
NC(=O)CN1CC(O)c2ccccc2S1(=O)=O (configuration not stated)	4.37
O=C(CCc1nnc2ccccn2c1=O)NCc1cccnc1	-1.74
O=S(=O)(Nc1cnc(N2CCCC2)nc1)c1ccc(C(F)(F)F)cc1	3.15
COc1ccc(C(=O)Nc2ccccc2-c2ccc(=O)n(C)n2)cc1	2.11
O=C(Cc1ccco1)N1CCC2(CCOCC2COCC2CC2)CC1 (configuration not stated)	4.65
CCN1CCc2cc(C(=O)N(C)C)c(NCC3CC3)nc2CC1	4.65
Cc1nc(CN2C(=O)CCC23CCN(c2ncccc2C)CC3)cs1	-2.07
CN(C)CCOCC1CN(C(=O)c2ccccn2)Cc2ccnn2C1 (configuration not stated)	-3.55
CS(=O)(=O)N[C@@H]1CN(Cc2ccoc2)C[C@@H]2CCCO[C@@H]21	13.2
CC(C)CCN1C[C@H]2CCN(C(=O)NC3CCCC3)CC[C@H]2S1(=O)=O	4.87
Cc1ncsc1CN1CC[C@H]2OCC[C@@]2(C(=O)N2CCCC2)C1	7.63
Cn1c(=O)n(C)c2nc(Br)c(CC(=O)c3ccccc3)n2c1=O	0.9
Cc1ccnc(NC(=O)c2cnc(C3CCCNC3)cn2)c1 (configuration not stated)	3.33
CN1CCN(C(=O)c2cncc(CC3CCCN(C)C3)c2)CC1 (configuration not stated)	7.87
CN(C)C(=O)C1CN(Cc2cscn2)CCN(S(C)(=O)=O)C1 (configuration not stated)	-6.46
CC(NC(=O)N(C)C1CC1)c1ccc(Oc2cccnc2)c(F)c1 (configuration not stated)	-1.23
Cc1cc(NC(=O)NCc2nccn2C)ccc1OC(C)C	-2.74

Compound	cytotoxicity at 10 µM [%]
CCn1cnnc1CNC(=O)NCC(C(C)C)N1CCC(C)CC1 (configuration not stated)	-4.65
Cc1ccc(C(=O)N2CCC3(CCCC3)CC2)c(=O)[nH]1	2.24
Cc1cnn(CCNCC(O)COc2cccc(C(F)(F)F)c2)c1 (configuration not stated)	-21.7
CC(NC(=O)CNS(C)(=O)=O)c1ccccc1Oc1ccccc1 (configuration not stated)	4.69
CCc1nnc2n1CCN(C(=O)CCc1ccc3c(c1)OCO3)C2	-2.62
CCOCC(=O)NCc1cc(Br)ccc1OC(F)F	21.9
CNC(=O)CN(C)C(=O)c1cc(Cl)c(Cl)n1C	4.4
CCOCc1ccc(NC(=O)C(C)C)cc1	2.25
COc1c(Cl)cc(C(=O)NCCNc2ncccn2)cc1Cl	-9.32
CCOc1ccc(NC2CCN(C(C)C)C2=O)cn1 (configuration not stated)	-17
CCOc1cccc(CCNC(=O)Cc2cccc(O)c2)n1	-5.26
CSCC1CCN(C(=O)c2ccccc2NCc2cccnc2)C1 (configuration not stated)	-3.33
CCc1ccc(CCn2cnc(C#N)n2)cc1	-0.224
Cc1ccc(C(=O)NCC2CCCCO2)c(=O)[nH]1 (configuration not stated)	-0.628
Cc1nsc(N2CCN(C(=O)Nc3cccc(C#N)c3)CC2)n1	-18.7
O=C(NCC(F)(F)F)NC1CCCc2c1cnn2CCO (configuration not stated)	4.44
Cc1cc(C)c2c(OCC(=O)NC(C)C)nn(C)c2n1	-7.25
Cc1ccc(C(=O)N2CCO[C@H]3[C@H](OCC4CCOCC4)CC[C@@H]32)o1	4.28
CCCc1n[nH]c(=O)n1Cc1ccccc1F	2.24
COc1cccc2c1OCC(C(=O)N(Cc1ccncc1)CC(C)C)C2 (configuration not stated)	-13.9
Cc1cc(CNC(=O)C(c2ccc(F)cc2)N(C)C)n[nH]1 (configuration not stated)	-15

Compound	cytotoxicity at 10 µM [%]
O=C(N[C@H]1COC[C@@H]1N1CCCC1)c1csc(Cc2ccccc2)n1	-30.2
CNS(=O)(=O)CCn1cc(-c2cc3c(cc2OC)CCC3)nn1	-2.12
O=C1CC(NS(=O)(=O)N2CCOCC2)CN1Cc1ccc(F)cc1 (configuration not stated)	-11
COCc1nc(C2CC2)nn1-c1ccccc1Cl	-0.808
CC[C@@H](c1ccccc1)n1c(C2CC2)n[nH]c1=O	-8.67
CN(Cc1nccn1C)c1nccc(N2CCCC(O)C2)n1 (configuration not stated)	-8.29
CN(C)CC1(O)CCCN(C(=O)c2cnc(-c3ccccn3)nc2)C1 (configuration not stated)	-5.53
NC(=O)c1cncc(-n2ccc(-c3cnccn3)n2)c1	-11.9
CCn1c(CC2CCN(S(=O)(=O)c3cccc(C)c3)CC2)nn(C)c1=O	2.01
CCC[C@@H]1CN(Cc2ccc(C(F)(F)F)nc2)C[C@H]1NS(C)(=O)=O	10.5
Cc1ncc(CC(=O)N2CCC(N3C[C@@H](C)O[C@@H](C)C3)CC2)c(=O)[nH]1	3.26
Cc1nc(-c2ccccc2)n(CC(=O)NC2CCCCC2)n1	-1.16
CCOc1ccc(CC(=O)N2CCCC(n3nc(C)nc3C)C2)cc1 (configuration not stated)	-3.18
Cc1cnn(CC2CN(Cc3ccc(C(N)=O)cc3)CCO2)c1 (configuration not stated)	-2.28
CC(C)Cc1cc(NC(=O)c2ccccn2)n(C)n1	-7.22
Cc1cc(C(=O)N2CCCC2)ccc1NCC(=O)N1CCCCC1C (configuration not stated)	5.12
Cc1nn(C)c(Cl)c1C1CCCN1Cc1nc(C2CC2)no1 (configuration not stated)	-6.42
CC(C)c1ncc2c(n1)CN(CC(=O)Nc1ccncc1)CC2	-3.23
CSc1nccn1-c1cccc(C(=O)NCCN2CCS(=O)(=O)CC2)c1	-3.97
CCn1cc(NC(=O)C2CCN(CC(=O)NCC(C)C)CC2)cn1	-7.52
NC(=O)CC1CCCCN1C(=O)c1cccc(C(F)(F)F)c1 (configuration not stated)	-1.03

Compound	cytotoxicity at 10 µM [%]
O=C(NCCNc1cnccn1)N1CCCC(N2CCCC2)C1 (configuration not stated)	-3.12
COCCN1CCN(CC(C)(O)c2cccc(C(F)(F)F)c2)CC1 (configuration not stated)	-24.2
CCc1ccc(OCC(O)CN2CCN(CC)CC2)cc1 (configuration not stated)	-6.54
CS(=O)(=O)NC1CCCN(C(=O)Nc2cccnc2)C1 (configuration not stated)	-14.2
COc1ccnc(N2CCN(C(=O)CN3CCCC3=O)CC2)n1	-5.21
CN(C)C1CCN(C(=O)c2ccc(Cn3ccccc3=O)o2)CC1	-2.11
COc1ccc(CNCc2ccnc(N3CCCCC3)c2)cc1OC	0.222
CC(=O)c1cccc(OCC(=O)NS(=O)(=O)c2ccc(C)s2)c1	-8.29
Cc1cccc(NC2CCN(C(=O)Nc3cc(C)on3)CC2)n1	-13.7
COCCOc1ncccc1CNCc1c(C)nn(C)c1N(C)C	-9.36
CCc1n[nH]c(C2CN(C(=O)c3nc(C)ncc3Cl)CCO2)n1 (configuration not stated)	-7.25
Cc1cc(N2CCN(Cc3ccnn3C)CC2)cc(C2CCCN2)n1 (configuration not stated)	6.97
Cc1ccc(C2(CN3CCN(Cc4cn(C)nc4C)CC3)CC2)cc1	1.74
CN(Cc1ccco1)Cc1cncc2c1CCN(c1ncccn1)C2	-6.42
O=C1C[C@H]2[C@@H](CCN2C(=O)Cc2cccs2)N1Cc1ccncc1	6.12
CN(Cc1ccccc1)C1COC2(CCN(Cc3nccs3)CC2)C1 (configuration not stated)	-19.5
Cc1cccc(C(=O)N2CC(C(=O)NCC3CC3)C3(CCOCC3)C2)n1 (configuration not stated)	2.11
O[C@@H]1CC(CNCc2cccc(Cl)c2)(COc2cccnc2)C[C@@H]1O (some centres not stated)	-1.29
O=C1C[C@@H]2CC[C@H](CN1)N2C1CCOCC1	-5.1
